In publication PMC1915607 (Investigational New Drugs, 2007):
Where “and” joins values, the source holds several entries; their conditions need not be identical. Equal values may be shown once. Read-outs that look alike come from different tables or passages of the source. Marks after values point to notes of the source that are not given here.

Assays:
[1] = Plasma pharmacokinetics of unchanged ixabepilone; format: in vivo, human
Summary of the method: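 Eight advanced-cancer patients received a single 3 h IV infusion of 70 mg, 80 nCi [14C]-labelled test compound in Cremophor EL:ethanol diluted in Lactated Ringer's, with oral H1/H2 premedication. Blood was drawn 0–168 h and plasma was stored below −20°C. Parent was measured by isocratic LC-ESI-MS/MS (standard curve 2–500 ng/ml). Non-compartmental analysis gave AUCinf, CL=dose/AUCinf, and infusion-corrected Vss.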

[2] = Plasma pseudopharmacokinetics of total radioactivity; format: in vivo, human
Summary of the method: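 Same dosing, with separate, simultaneous plasma samples taken to 168 h. Total radioactivity was measured by AMS after combustion with CuO at 900°C and graphitisation at 500–550°C. Natural 14C background was subtracted, and values were converted to equivalents via carbon content and specific activity. Quantitation limit was <4 DPM/ml. Non-compartmental pseudo-parameters were derived, and AUClast ratio = parent AUClast / TRA AUClast. Outliers were assessed by Dixon's Q test.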

[3] = Urinary and faecal recovery; format: in vivo, human; conditions: for Radioactivity U/F ratio (urinary recovery relative to faecal recovery) / Recovery of ixabepilone in urine: 0–168 h; for Recovery of ixabepilone in urine: unchanged ixabepilone
[4] = Stability of [14C]-labelled ixabepilone; format: physicochemical
[5] = phase II, cited from earlier work
CYP3A4/5 = conditions: cited from earlier work
[6] = phase I dose escalation study, 11 patients, 40 mg/m^2; cited from earlier work
[7] = literature value, no reference given, cited from earlier work
[8] = inter-patient variability, flat 70 mg dose, this study
[9] = plasma, individual patients 1-8, 3 h iv infusion 70 mg

C/C(=C\c1csc(C)n1)[C@@H]1C[C@@H]2O[C@]2(C)CCC[C@H](C)[C@H](O)[C@@H](C)C(=O)C(C)(C)[C@@H](O)CC(=O)N1 [ixabepilone, 15-desoxy-15-aza-epothilone B]
Time to maximum plasma concentration ([1]; 3 h infusion, in words): around the end of infusion | clearance ([1]; human, plasma, intravenous, 70 mg, Ixabepilone Cl, mean of 8 patients): 422 mL/min | Vd ([1]; human, plasma, intravenous, 70 mg, Ixabepilone Vss, plasma, mean of 8 patients): 1150 L | Half-life ([1]; human, plasma, intravenous, 70 mg, Ixabepilone t1/2, plasma, mean of 8 patients): > 3000 min | Coefficient of variation for AUCinf of ixabepilone [1, 8]: 24% | Coefficient of variation for Cl of ixabepilone [1, 8]: 21% | Ixabepilone AUCinf [1, 9]: 2.22 µg·h/mL and 3.35 µg·h/mL and 2.97 µg·h/mL and 2.99 µg·h/mL and 4.32 µg·h/mL and 2.52 µg·h/mL and 2.29 µg·h/mL | Ixabepilone AUClast [1, 9]: 1.93 µg·h/mL and 3.06 µg·h/mL and 2.75 µg·h/mL and 2.83 µg·h/mL and 3.82 µg·h/mL and 2.42 µg·h/mL and 2.17 µg·h/mL | Ixabepilone Cl [1, 9]: 31.6 L/h and 20.9 L/h and 23.6 L/h and 23.4 L/h and 16.2 L/h and 27.8 L/h and 30.5 L/h | Ixabepilone Vss [1, 9]: 1520 L and 1635 L and 1275 L and 1174 L and 929 L and 1027 L and 756 L and 912 L | Ixabepilone t1/2 [1, 9]: 71.5 h and 47.2 h and 51.7 h and 53.0 h and 67.4 h and 23.5 h and 36.7 h | Initial distribution phase, duration ([1]; unchanged ixabepilone in plasma): approximately 10 h | Initial distribution phase, duration ([2]; TRA in plasma): approximately 10 h | AUClast ratio (AUClast ixabepilone / AUClast TRA) ([2]; plasma, individual patients 1-8, patient 1 outlier): 0.26 and 0.06 and 1.62^b and 0.25 and 0.19 and 0.12 and 0.18 | Radioactivity U/F ratio (urinary recovery relative to faecal recovery) ([3]; individual patients 1-8): 0.48 and 0.29 and 3.05 and 0.24 and 0.31 and 0.39 and 1.97 and 0.30 | Radioactivity U/F ratio (urinary recovery relative to faecal recovery) ([3]; mean, patients 4 and 8 not included): 0.33^b | Recovery of ixabepilone in urine ([3]; individual patients 1-8): 4.0 % of dose and 6.12 % of dose and 6.03 % of dose and 4.02 % of dose and 5.07 % of dose and 4.66 % of dose and 7.76 % of dose and 3.32 % of dose and 5.46 % of dose | Recovery of ixabepilone in urine ([3]; mean of 8 patients): 5.30 % of dose | Urinary radioactivity excreted in the first 24 h ([3]; first 24 h): 17 % of dose | Ixabepilone Clrenal ([3]; individual patients 1-8): 1.98 L/h and 1.87 L/h and 1.46 L/h and 1.16 L/h and 1.19 L/h and 1.92 L/h and 0.61 L/h and 1.58 L/h | Share of total urinary ixabepilone excreted in the first 24 h ([3]; of total urinary ixabepilone): 76% | Share of total urinary radioactivity excreted in the first 24 h ([3]; of total urinary radioactivity): 65% | Stability of labelled drug (autoradiolysis) ([4]; conventional [14C]-levels (100 μCi in a typical human radio-tracer study)): very unstable | Stability of labelled drug (autoradiolysis) ([4]; specific activity of 1.5 μCi/mg): unstable | Stability of labelled drug (autoradiolysis) ([4]; specific activity of less than 10 nCi/mg): stable | Response rate ([5]; hormone-refractory metastatic prostate cancer): 33% | Response rate ([5]; metastatic breast cancer, 6 to 40 mg/m^2 iv over 1 to 3 h): 12–44% | Response rate ([5]; metastatic renal cell carcinoma): 14% | Response rate ([5]; non-small cell lung cancer): 14% | CYP3A4/5 substrate (CYP3A4/5): CYP3A4/5 substrate | Coefficient of variation for AUCinf of ixabepilone [6]: 46% | Coefficient of variation for Cl of ixabepilone [6]: 38%

CC[C@]1(O)C[C@H]2CN(CCc3c([nH]c4ccccc34)[C@@](C(=O)OC)(c3cc4c(cc3OC)N(C=O)[C@H]3[C@@](O)(C(=O)OC)[C@H](OC(C)=O)[C@]5(CC)C=CCN6CC[C@]43[C@@H]65)C2)C1 [vincristine]
Half-life ([7]; in words): several days

CC[C@]1(O)C[C@@H]2CN(CCc3c([nH]c4ccccc34)[C@@](C(=O)OC)(c3cc4c(cc3OC)N(C)[C@H]3[C@@](O)(C(N)=O)[C@H](O)[C@]5(CC)C=CCN6CC[C@]43[C@@H]65)C2)C1 [vindesine]
Half-life [7]: 12 to 42 h
